Results published in ChEMBL document CHEMBL1138208, “Discovery of N-[(1S,2S)-3-(4-Chlorophenyl)-2- (3-cyanophenyl)-1-methylpropyl]-2-methyl-2- {[5-(trifluoromethyl)pyridin-2-yl]oxy}propanamide (MK-0364), a novel, acyclic cannabinoid-1 receptor inverse agonist for the treatment of obesity” (J Med Chem, 2006).
pIC50: −log10 of the molar value. Activity calls are given as the source filed them. The rule behind the calls is not given here.

Columns and labels:
[1] = target: Cannabinoid receptor 1 (Homo sapiens, UniProt P21554); assay: biochemical; format: cell-based, CHO
[2] = organism: Homo sapiens; assay: Protein binding in human liver microsome; format: ADME; conditions: microsomes
Method in brief: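 The tritiated compound was incubated with liver microsomes. Irreversible (covalent) binding of radioactivity to microsomal protein was measured after 1 h of incubation and expressed as pmol equiv/mg protein.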

[3] = target: Cannabinoid receptor 2 (Homo sapiens, UniProt P34972); assay: Inhibition of [3H]CP-55940 binding to human recombinant CB2 receptor in CHO cells; format: cell-based
[4] = Drug level in Sprague-Dawley rat plasma at 1 mg/kg, iv after 1 hr; format: ADME, organism-based; design: dose 1 mg/kg, route intravenous; conditions: read-out: Drug uptake
[5] = Bioavailability in dog at 0.2 mg/kg, iv and 0.4 mg/kg, po; format: ADME, organism-based, Canis lupus familiaris; conditions: in vivo
[6] = Half life in dog at 0.2 mg/kg, iv and 0.4 mg/kg, po; format: ADME, organism-based, Canis lupus familiaris; conditions: in vivo
[7] = Bioavailability in Sprague-Dawley rat at 1 mg/kg, iv and 2 mg/kg, po; format: ADME, organism-based; conditions: in vivo
[8] = Half life in rhesus monkey at 0.2 mg/kg, iv and 0.4 mg/kg, po; format: ADME, organism-based, Macaca mulatta; conditions: in vivo
[9] = tested on: Rattus norvegicus; assay: Reduction in Sprague-Dawley rat body weight at 0.3 mg/kg, po after 14 days relative to control; format: functional; design: scale not given: the % may be the effect or the level left
Method in brief: (§1)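 Diet-induced obese (DIO) rats were dosed orally once daily (qd) for 14 days at 0.3, 1 or 3 mg/kg. Body weight change is expressed as percent reduction relative to vehicle-treated animals.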

[10] = Drug level in Sprague-Dawley rat brain at 1 mg/kg, iv after 1 hr; format: ADME, organism-based; design: dose 1 mg/kg, route intravenous; conditions: read-out: Drug uptake
[11] = tested on: Rattus norvegicus; assay: Reduction in Sprague-Dawley rat body weight at 1 mg/kg, po after 14 days relative to control; format: functional; design: scale not given: the % may be the effect or the level left
Method in brief: as §1

[12] = tested on: Rattus norvegicus; assay: Reduction in Sprague-Dawley rat body weight at 3 mg/kg, po after 14 days relative to control; format: functional; design: scale not given: the % may be the effect or the level left
Method in brief: as §1

[13] = Bioavailability in rhesus monkey at 0.2 mg/kg, iv and 0.4 mg/kg, po; format: ADME, organism-based, Macaca mulatta; conditions: in vivo
[14] = tested on: Rattus norvegicus; assay: Inhibition of CP-55940-induced decrease in body temperature in Sprague-Dawley rat at 3 mg/kg, iv; format: functional, organism-based; design: dose 3 mg/kg
[15] = tested on: Rattus norvegicus; assay: Reduction in food uptake in DIO Sprague-Dawley rat at 10 mg/kg, po; format: functional; design: scale not given: the % may be the effect or the level left
Method in brief: (§2)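 Diet-induced obese rats were dosed orally. Overnight food intake was measured and reported as % change (mean ± error).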

[16] = tested on: Rattus norvegicus; assay: Reduction in food uptake in DIO Sprague-Dawley rat at 3 mg/kg, po; format: functional; design: scale not given: the % may be the effect or the level left
Method in brief: as §2

Chain of Cannabinoid receptor 2 (P34972 whole entry): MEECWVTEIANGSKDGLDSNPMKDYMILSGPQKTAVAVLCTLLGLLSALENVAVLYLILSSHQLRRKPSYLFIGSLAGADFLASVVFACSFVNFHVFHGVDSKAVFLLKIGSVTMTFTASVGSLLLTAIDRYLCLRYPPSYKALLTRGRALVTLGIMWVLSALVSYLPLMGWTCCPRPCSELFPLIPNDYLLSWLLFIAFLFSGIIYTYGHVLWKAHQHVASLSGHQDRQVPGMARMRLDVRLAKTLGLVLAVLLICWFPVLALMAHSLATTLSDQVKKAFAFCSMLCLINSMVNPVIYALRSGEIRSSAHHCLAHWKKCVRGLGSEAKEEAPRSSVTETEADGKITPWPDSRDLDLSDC
Chain of Cannabinoid receptor 1 (P21554 whole entry): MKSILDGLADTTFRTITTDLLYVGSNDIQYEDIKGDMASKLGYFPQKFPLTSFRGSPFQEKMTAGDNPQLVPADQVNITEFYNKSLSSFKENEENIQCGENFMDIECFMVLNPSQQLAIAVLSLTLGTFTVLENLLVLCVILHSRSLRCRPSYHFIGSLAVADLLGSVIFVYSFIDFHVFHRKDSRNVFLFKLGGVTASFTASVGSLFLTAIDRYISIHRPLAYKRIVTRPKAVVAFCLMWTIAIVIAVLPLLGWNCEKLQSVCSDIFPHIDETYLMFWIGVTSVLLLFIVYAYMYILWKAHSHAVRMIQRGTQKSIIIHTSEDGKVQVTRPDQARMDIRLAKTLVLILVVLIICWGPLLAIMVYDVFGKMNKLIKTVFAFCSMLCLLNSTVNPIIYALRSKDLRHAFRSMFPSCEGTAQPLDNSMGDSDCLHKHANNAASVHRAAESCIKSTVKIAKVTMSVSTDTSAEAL

Structure (SMILES): C[C@H](NC(=O)C(C)(C)Oc1ccc(Cl)cc1)[C@@H](Cc1ccccc1)c1ccccc1
- pIC50 [1]: 7.48

Structure (SMILES): C[C@H](NC(=O)C(C)(C)Oc1ccc(C(F)(F)F)cn1)[C@@H](Cc1ccc(Cl)cc1)c1ccccc1
- Activity [2]: 88 pmol/mg

Structure (SMILES): C[C@@H](NC(=O)C(C)(C)Oc1ccc(Cl)cc1)[C@H](Cc1ccc(Cl)cc1)c1ccccc1
- pIC50 [1]: 6.77
- pIC50 [3]: 5.77

Structure (SMILES): C[C@@H](NC(=O)C(C)(C)Oc1ccc(Cl)cc1)[C@H](Cc1ccc(Cl)cc1)c1ccc(Cl)cc1
- pIC50 [1]: 7.89
- pIC50 [3]: 6.22

Structure (SMILES): C[C@H](NC(=O)C(C)(C)Oc1ccc(Cl)cn1)[C@@H](Cc1ccc(Cl)cc1)c1ccccc1
- Activity [2]: 300 pmol/mg

Structure (SMILES): C[C@H](NC(=O)C(C)(C)Oc1ccc(C(F)(F)F)cn1)[C@@H](Cc1ccc(Cl)cc1)c1cccc(C#N)c1 [TARANABANT]
- concentration at 1 h [4]: 180 nM
- bioavailability [5]: 31%
- half-life [6]: 14 h
- bioavailability [7]: 74%
- half-life [8]: 3.6 h
- Activity [2]: 27 pmol/mg
- Activity [9]: 4%
- concentration at 1 h [10]: 110 nM
- Activity [11]: 5%
- Activity [12]: 7%
- bioavailability [13]: 31%
- Activity [14]: Active

Structure (SMILES): C[C@H](NC(=O)C(C)(C)Oc1ccncc1)[C@H](Cc1ccc(Cl)cc1)c1ccccc1
- pIC50 [1]: 7.77
- pIC50 [3]: 5.92

Structure (SMILES): C[C@H](NC(=O)C(C)(C)Oc1ccc(Cl)cc1)[C@@H](Cc1ccc(Cl)cc1)c1ccccc1F
- pIC50 [1]: 7.92
- pIC50 [3]: 6.39

Structure (SMILES): C[C@H](NC(=O)C(C)(C)Oc1ccccc1Cl)[C@@H](Cc1ccc(Cl)cc1)c1ccccc1
- pIC50 [1]: 7.74

Structure (SMILES): C[C@H](NC(=O)C(C)(C)Oc1cccnc1)[C@@H](Cc1ccc(Cl)cc1)c1ccccc1
- pIC50 [1]: 7.72

Structure (SMILES): C[C@H](NC(=O)C(C)(C)Oc1ccc(Cl)cc1)[C@@H](Cc1ccc(Cl)cc1)c1cccc(F)c1
- pIC50 [1]: 8.55
- pIC50 [3]: 6.28

Structure (SMILES): C[C@H](NC(=O)C(C)(C)Oc1ccccn1)[C@@H](Cc1ccc(Cl)cc1)c1ccccc1
- Activity [2]: 910 pmol/mg

Structure (SMILES): C[C@H](NC(=O)C(C)(C)Oc1ccc(Cl)cc1)[C@@H](Cc1ccccc1Cl)c1ccccc1
- pIC50 [1]: 6.85

Structure (SMILES): C[C@H](NC(=O)C(C)(C)Oc1ccc(Cl)cc1)[C@@H](Cc1ccc(Cl)cc1)c1ccc(F)cc1
- pIC50 [1]: 7.05

Structure (SMILES): C[C@H](NC(=O)C(C)(C)Oc1ccc(Cl)cc1)[C@@H](Cc1ccc(C(F)(F)F)cc1)c1ccccc1
- pIC50 [1]: 8.47

Structure (SMILES): C[C@H](NC(=O)C(C)(C)Oc1ccc(Cl)cc1)[C@@H](Cc1ccc(F)cc1)c1ccccc1
- pIC50 [1]: 7.85

Structure (SMILES): C[C@H](NC(=O)C(C)(C)Oc1ccccc1)[C@@H](Cc1ccc(Cl)cc1)c1ccccc1
- Activity [2]: 3900 pmol/mg

Structure (SMILES): C[C@H](NC(=O)C(C)(C)Oc1cc(F)cc(F)c1)[C@@H](Cc1ccc(Cl)cc1)c1ccccc1
- concentration at 1 h [4]: 350 nM
- Activity [15]: 81%
- bioavailability [7]: 19%
- Activity [2]: 1700 pmol/mg
- concentration at 1 h [10]: 270 nM
- Activity [16]: 55%
